Measured values: PubChem BioAssay AID504679 (The Scripps Research Institute Molecular Screening Center, 2011)
Activity calls are given as the source filed them.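 The calls were made as follows: active = IC50 of 10 µM or lower; inactive = IC50 above 10 µM.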

System: E. coli V66 + T4 gene 2 phage, OD growth
Test: RecBCD inhibition via phage-restricted bacterial growth – absorbance, V66 E. coli, dose response, counter-screen for AddAB inhibitor project, late-stage follow-up (AID 504679)
Summary of the method: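 System: E. coli V66 bacteria; probe or stimulus: gene 2 nonsense-mutant T4 bacteriophage at MOI 0.02; incubation: 18 h at 37 °C; signal: absorbance at 600 nm as bacterial growth measure; read-out basis: percent inhibition versus ciprofloxacin and DMSO wells; replicates: triplicate testing per compound concentration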

Compound	IC50
Cc1cccnc1NC(=O)c1ccc([N+](=O)[O-])o1	> 119 µM (inactive)
O=C(NCc1cccnc1)c1ccc([N+](=O)[O-])o1	93.8 µM (inactive)
O=C(OCC(=O)c1cccs1)c1ccc([N+](=O)[O-])o1	> 119 µM (inactive)
O=C(Nc1ncccn1)c1ccc([N+](=O)[O-])o1	> 119 µM (inactive)
N#Cc1c(NC(=O)c2ccc([N+](=O)[O-])o2)sc2c1CCC2	> 119 µM (inactive)
CCn1cc(C(=O)O)c(=O)c2cnc(N3CCN(C(=S)Nc4ccccc4C(F)(F)F)CC3)nc21	103 µM (inactive)
O=C(Nc1cccc(NC(=O)c2ccccc2Cl)c1)c1ccc([N+](=O)[O-])o1	> 119 µM (inactive)
NC(=O)c1ccsc1NC(=O)COC(=O)c1ccc([N+](=O)[O-])o1	> 119 µM (inactive)
O=C(Nc1ccc(N2CCOCC2)cc1)c1ccc([N+](=O)[O-])o1	> 119 µM (inactive)
Cc1ccc2nc(/C(C#N)=C\c3ccc([N+](=O)[O-])o3)[nH]c2c1	> 119 µM (inactive)
C=CCn1c(Sc2ncc([N+](=O)[O-])s2)n[nH]c1=O	46.5 µM (inactive)
CC(=O)Nc1ccc2nc(NC(=O)c3ccc([N+](=O)[O-])o3)sc2c1	> 119 µM (inactive)
